Experimental data as given in ChEMBL document CHEMBL1127532, “Presynaptic cholinergic modulators as potent cognition enhancers and analgesic drugs. 1. Tropic and 2-phenylpropionic acid esters” (J Med Chem, 1994).
Activity calls are given as the source filed them.

How the values were obtained:
[1] = biological target: Muscarinic acetylcholine receptor (Mus musculus) (UniProt Q920H4+Q9ERZ4+P12657+P32211+Q9ERZ3); assay: Analgesic activity after subcutaneous administration in male albino Swiss-Webster mice with the hotplate test; type: functional, organism-based
In short: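 Mouse hot-plate test, plate held at 52.5 ± 0.1 °C with a 45 s cutoff. Drug given subcutaneously, 8 to 20 mice per test. Potency expressed as ED50.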

[2] = species: Mus musculus; assay: Analgesic activity as percentage analgesic efficacy on male albino swiss-webster mice with the hotplate test; type: functional; parameters: concentration or dose not given beside the values
In short: (§1)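 Hot-plate test at 52.5 ± 0.1 °C, 45 s cutoff, compound dosed at its maximal nontoxic dose (the highest dose giving no visible behavioural change to blinded observers). Efficacy = (maximum reaction time − pretest time) / the same difference for morphine-HCl 8 mg/kg sc × 100.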

[3] = species: Mus musculus; assay: Analgesic activity as percentage analgesic efficacy on male albino Swiss-Webster mice with the hotplate test; Inactive; type: functional; in short: as §1
[4] = species: Mus musculus; assay: The compound was evaluated for the analgesic activity as percentage analgesic efficacy on male albino Swiss-Webster mice with the hotplate test; inactive; type: functional, organism-based; in short: as §1
[5] = biological target: Muscarinic acetylcholine receptor; assay: Binding affinity for [3H]QNB in membrane preparations from rat brain tissue
In short: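 [3H]QNB binding to rat brain membrane preparations. pKi calculated with the LIGAND program, mean of at least three experiments.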

[6] = species: Mus musculus; assay: The compound was evaluated for the analgesic activity as percentage analgesic efficacy on male albino Swiss-Webster mice with the hotplate test;Inactive; type: functional, organism-based; in short: as §1

SMILES | ED50 [1] [mg/kg] | Analgesic efficacy [2] [%] | Analgesic efficacy [3] | further results
CC(C)Cc1ccc(C(C)C(=O)OC2CC3CCC(C2)N3C)cc1 (configuration not stated) | 27 | 40 |  | 
CC(COC1CC2CCC(C1)N2C)c1ccc(Br)cc1 (configuration not stated) | 32 | 45 |  | 
CC(C(=O)OC1CC2CCC(C1)N2C)c1ccc(Br)cc1 (racemic) |  | 101 |  | 
CC(C(=O)OC1CC2CCC(C1)N2C)c1ccc(Br)cc1 (single isomer, unassigned; (+)) | 17 | 92 |  | 
CCN(CC)CC#CCOC(=O)C(CO)c1ccccc1.O=C(O)C(Oc1ccccc1)C(Oc1ccccc1)C(=O)O (configuration not stated) |  |  | inactive | 
COc1ccc(C(CO)C(=O)OC2CC3CCC(C2)N3C)cc1 (configuration not stated) |  |  | inactive | 
CC(C(=O)OC1CC2CCC(C1)N2C)c1ccccc1Cl (configuration not stated) | 36 | 83 |  | 
CC(C(=O)OC1CC2CCC(C1)N2C)c1ccc(C(F)(F)F)cc1 (configuration not stated) | 31 | 26 |  | 
CN(C)CCCOC(=O)C(CO)c1ccccc1.O=C(O)C(Oc1ccccc1)C(Oc1ccccc1)C(=O)O (configuration not stated) |  |  | inactive | 
CC(C(=O)OC1CC2CCC(C1)N2C)c1ccc(Br)cc1 (stereo in doubt; (-)-19) | 16 | 83 |  | 
CC(Cc1ccc(Cl)cc1)C(=O)OC1CC2CCC(C1)N2C (configuration not stated) |  |  | inactive | 
CC(C(=O)OC1CC2CCC(C1)N2C)c1ccc(N(C)C)cc1 (configuration not stated) |  |  | inactive | 
CCN1C2CCC1CC(OC(=O)C(C)c1ccc(Br)cc1)C2 (configuration not stated) |  |  |  | Analgesic efficacy [4]: inactive
CN1C2CCC1CC(OC(=O)Cc1ccccc1)C2 (configuration not stated) |  |  | inactive | 
CC(C(=O)OC1CC2CCC(C1)N2C)c1ccc(Br)cc1.O=C(O)/C=C\C(=O)O (racemic) |  |  |  | Log Ki [5]: -6.96
COc1ccc(C(C)C(=O)OC2CC3CCC(C2)N3C)cc1 (configuration not stated) | 32 | 97 |  | 
CC(C(=O)OC1CC2CCC(C1)N2C)c1ccc([N+](=O)[O-])cc1 (configuration not stated) | 18 | 38 |  | 
O=C(OC1CC2CCC(C1)N2)C(CO)c1ccccc1 (configuration not stated) | 5 | 35 |  | 
C[C@@H](C(=O)OC1CC2CCC(C1)N2C)c1ccccc1 (some centres not stated) |  |  |  | Analgesic efficacy [6]: inactive
CC(C(=O)OC1CC2CCC(C1)N2C)c1ccc(Cl)cc1.O=C(O)/C=C\C(=O)O (configuration not stated) | 36 | 83 |  | Log Ki [5]: -7.02
CN1[C@@H]2CC[C@H]1C[C@H](OC(=O)[C@@H](CO)c1ccccc1)C2 | 0.7 | 41 |  | 
CC(C(=O)OC1CC2CCC(C1)N2C)c1ccsc1 (configuration not stated) | 22 | 44 |  | 
CC(C(=O)OC1CC2CCC(C1)N2C)c1ccccc1Br (configuration not stated) | 30 | 62 |  | 

SMILES | ED50 [1] [mg/kg] | Analgesic efficacy [2] [%] | Analgesic efficacy [3] | further results
CN1C2CCC1CC(OC(=O)C(CO)c1ccc(Cl)cc1)C2 (configuration not stated) | 0.6 | 37 |  | 
CC(C(=O)OC1CC2CCC(C1)N2Cc1ccccc1)c1ccc(Br)cc1 (configuration not stated) | 28 | 34 |  | 
CCC(C(=O)OC1CC2CCC(C1)N2C)c1ccc(Br)cc1 (configuration not stated) | 33 | 81 |  | 
CCN(CC)CCOC(=O)C(C)c1ccc(Br)cc1 (configuration not stated) |  |  | inactive | 
CN1[C@@H]2CC[C@H]1C[C@H](OC(=O)[C@H](CO)c1ccccc1)C2 |  |  | inactive | 
CN1[C@@H]2CC[C@H]1C[C@@H](OC(=O)C(CO)c1ccccc1)C2 (mixture of isomers) | 0.7 | 42 |  | 
CC(C(=O)OC1CC2CCC(C1)N2C)c1ccc(F)cc1 (configuration not stated) | 31 | 79 |  | 
CN1C2CCC1CC(OC(=O)C(Cl)c1ccccc1)C2 (configuration not stated) |  |  | inactive | 
CC(C(=O)OC1CC2CCC(C1)N2C)c1ccc(N)cc1 (configuration not stated) | 6 | 41 |  | 
CC(C(=O)OC1CCN(C)CC1)c1ccc(Br)cc1 (configuration not stated) |  |  | inactive | 
CC(C(=O)OC1CC2CCC(C1)N2C)c1cccs1 (configuration not stated) | 5.4 | 21 |  | 
CCN(CC)CC#CCOC(=O)C(C)c1ccc(Br)cc1 (configuration not stated) |  |  | inactive | 
CC(C(=O)OC1CC2CCC(C1)N2)c1ccc(Br)cc1 (configuration not stated) |  |  | inactive | 
CN1C2CCC1CC(OC(=O)Cc1ccc(Br)cc1)C2 (configuration not stated) |  |  | inactive | 
CN1CCC(OC(=O)C(CO)c2ccc(Cl)cc2)CC1 (configuration not stated) | 5 | 26 |  | 
CC(C(=O)OC1CC2CCC(C1)N2C)c1ccccc1 (racemic) | 5 | 35 |  | 
CC(C(=O)OCCCN(C)C)c1ccc(Br)cc1 (configuration not stated) |  |  | inactive | 
CCN(CC)CCOC(=O)C(CO)c1ccc(Cl)cc1 (configuration not stated) |  |  | inactive | 
CCN1C2CCC1CC(OC(=O)C(CO)c1ccccc1)C2 (configuration not stated) | 7.3 | 33 |  | 
CC(C(=O)OC1CC2CCC(C1)N2C)c1cccc(Cl)c1 (configuration not stated) | 37 | 71 |  | 
C[C@H](C(=O)OC1CC2CCC(C1)N2C)c1ccccc1 (some centres not stated) | 3.1 | 29 |  | 
CC(C(=O)OC1CC2CCC(C1)N2C)c1ccc(Cl)c(Cl)c1 (configuration not stated) | 1 | 42 |  | 
